For one assay, the system named is 786-0. As to the kind of experiment: Cytotoxicity against human 786-0 cells. In kind it is functional, cell-based. The gist of the method: (§1)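 Tested in the NCI in vitro antitumor screen of 60 human tumour cell lines, after a prior NCI three-cell-line, one-dose primary anticancer assay.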
The test system of the next assay is SK-OV-3. As to the kind of experiment: Cytotoxicity against human SKOV3 cells. Format: functional, cell-based. The method in brief:
as §1

Another assay has as its system CCRF-CEM. Kind of assay: Cytotoxicity against human CCRF-CEM cells. Format: functional, cell-based. The method in brief:
as §1

The next assay deals with SF-295. Kind of assay: Cytotoxicity against human SF295 cells. Format: functional, cell-based. The gist of the method:
as §1

The subject of a further assay is PC-3. As to the kind of experiment: Cytotoxicity against human PC3 cells. Format: functional, cell-based. The gist of the method: as §1
Assay [1] in a line: Cytotoxicity against human […] cells. In kind it is functional, cell-based. The method in brief: as §1
A further assay has as its system COLO 205. As to the kind of experiment: Cytotoxicity against human COLO205 cells. Format: functional, cell-based. The gist of the method:
as §1

In another assay the test system is SF-539. As to the kind of experiment: Cytotoxicity against human SF539 cells. Format: functional, cell-based. The method in brief: as §1
The next assay concerns ACHN. As to the kind of experiment: Cytotoxicity against human ACHN cells. In kind it is functional, cell-based. The gist of the method:
as §1

Another assay deals with SR. As to the kind of experiment: Cytotoxicity against human SR cells. In kind it is functional, cell-based. The gist of the method: as §1
The next assay concerns HOP-62. As to the kind of experiment: Cytotoxicity against human HOP62 cells. Format: functional, cell-based. The method in brief: as §1
Another assay has as its system UO-31. Kind of assay: Cytotoxicity against human UO31 cells. Format: functional, cell-based. The gist of the method: as §1
The next assay concerns NCI-H460. Kind of assay: Cytotoxicity against human NCI-H460 cells. In kind it is functional, cell-based. The method in brief: as §1
In a further assay the test system is SK-MEL-2. As to the kind of experiment: Cytotoxicity against human SK-MEL-2 cells. In kind it is functional, cell-based. The method in brief:
as §1

A further assay deals with M14. Kind of assay: Cytotoxicity against human M14 cells. Format: functional, cell-based. The gist of the method:
as §1

Another assay relates to OVCAR-3. As to the kind of experiment: Cytotoxicity against human OVCAR-3 cells. In kind it is functional, cell-based. The method in brief:
as §1

A further assay deals with IGROV-1. Kind of assay: Cytotoxicity against human IGROV1 cells. In kind it is functional, cell-based. The method in brief: as §1
A further assay concerns A549. As to the kind of experiment: Cytotoxicity against human A549 cells. Format: functional, cell-based. The method in brief:
as §1

The next assay relates to HCT-116. Kind of assay: Cytotoxicity against human HCT116 cells. In kind it is functional, cell-based. The gist of the method:
as §1

The test system of another assay is LOX IMVI. Kind of assay: Cytotoxicity against human LOXIMVI cells. In kind it is functional, cell-based. The gist of the method: as §1
The test system of the next assay is DU-145. Kind of assay: Cytotoxicity against human DU145 cells. In kind it is functional, cell-based. The method in brief:
as §1

In another assay the test system is T47D. As to the kind of experiment: Cytotoxicity against human T47D cells. In kind it is functional, cell-based. The gist of the method:
as §1

In another assay the test system is HT-29. As to the kind of experiment: Cytotoxicity against human HT-29 cells. Format: functional, cell-based. The method in brief: as §1
The next assay deals with U-251. As to the kind of experiment: Cytotoxicity against human U251 cells. In kind it is functional, cell-based. The method in brief: as §1
For the next assay, the system named is MCF7. Kind of assay: Cytotoxicity against human MCF7 cells. Format: functional, cell-based. The gist of the method:
as §1

The next assay concerns NCI/ADR-RES. As to the kind of experiment: Cytotoxicity against human NCI/ADR-RES cells. In kind it is functional, cell-based. The method in brief: as §1
For another assay, the system named is Plasmodium falciparum. As to the kind of experiment: Antimalarial activity against Plasmodium falciparum. In kind it is functional, organism-based.
In assay [2] the test system is Mycobacterium tuberculosis. Kind of assay: Antitubercular activity against Mycobacterium tuberculosis H37Rv at 6.25 ug/mL. In kind it is functional, organism-based.

The source made the active and inactive calls. The rule behind the calls is not given here.

Broadly, the IC50 is the midpoint of a concentration-inhibition curve. Higher therefore signals weaker potency in that assay.

Regarding `CC/C=C/[C@H](CC)C/C=C/[C@@]1(CC)C[C@H](CC)[C@H](CC(=O)O)OO1` [PLAKORTIDE M], the IC50 in the assay with 786-0 worked out at 1600 nM; in the assay with SK-OV-3 it was 1300 nM; in the assay with CCRF-CEM, 200 nM; in the assay on SF-295, 1800 nM; with PC-3, 1600 nM; in assay [1], 1300 nM. For the same molecule, the half-maximal inhibitory concentration (IC50) in the assay with COLO 205 worked out at 1500 nM; with SF-539 it was 1800 nM; with ACHN, 1700 nM; in the assay on SR it was 400 nM; in the assay with HOP-62, 1600 nM; in the assay with UO-31, 1400 nM. Further, the IC50 was 1800 nM in the assay on NCI-H460; 11100 nM in the assay with SK-MEL-2; 6800 nM in the assay with M14; 2000 nM in the assay with OVCAR-3; 600 nM in the assay with IGROV-1; 1800 nM with A549. Moreover, the IC50 with HCT-116 turned out to be 2000 nM; in the assay with LOX IMVI, 500 nM; in the assay with DU-145 it was 1900 nM; in the assay on T47D it was 2200 nM; in the assay on HT-29 it was 1400 nM; in the assay with U-251, 1700 nM. Also, the results for the IC50 in the assay with MCF7 and with NCI/ADR-RES were 2900 nM and 1800 nM, respectively.

Molecule `CC/C=C/[C@H](CC)C/C(=C/[C@@]1(CC)C[C@H](CC)[C@H](CC(=O)OC)OO1)CC` came in with a half-maximal inhibitory concentration (IC50) with Plasmodium falciparum of at least 50 µg/mL. In [2], the result was inactive.

Take `CC/C=C/[C@H](CC)C/C(=C/[C@@]1(CC)C[C@H](CC)[C@H](CC(=O)O)OO1)CC` [PLAKORTIDE N]: the IC50 in the assay on 786-0 is 1300 nM; in the assay on SK-OV-3 it was 1900 nM; in the assay with CCRF-CEM, 100 nM; in the assay on SF-295 it was 300 nM; in the assay on PC-3 it was 300 nM; in assay [1], below 10 nM. The IC50 was determined as 1300 nM with COLO 205; 1500 nM in the assay on SF-539; 200 nM in the assay with ACHN; 100 nM in the assay on SR; 900 nM in the assay with HOP-62; 10 nM with UO-31. The IC50 with NCI-H460 is 200 nM; in the assay with SK-MEL-2, 1700 nM; with M14 it was 1600 nM; with OVCAR-3 it was 1100 nM; with IGROV-1 it was 60 nM; in the assay with A549 it was 100 nM. In addition, the IC50 in the assay on HCT-116 was found to be 400 nM; in the assay on LOX IMVI it was 30 nM; with DU-145, 400 nM; in the assay on T47D, 1300 nM; with HT-29, 500 nM; in the assay with U-251 it was 500 nM. For the same molecule, the half-inhibitory concentration (IC50) with MCF7 amounted to 1800 nM; with NCI/ADR-RES it was 400 nM.

Consider `CC/C=C/[C@H](CC)C/C=C/[C@@]1(CC)C[C@H](CC)[C@H](CC(=O)OC)OO1`, for which, in assay [2], the outcome was inactive.

(Values after ChEMBL document CHEMBL1159390, “Plakortides M and N, bioactive polyketide endoperoxides from the Caribbean marine sponge Plakortis halichondrioides” (J Nat Prod, 2003).)
